The values that follow come from ChEMBL document CHEMBL1121509, “Metabolic N-hydroxylation. Use of substituent variation to modulate the in vitro bioactivation of 4-acetamidostilbenes” (J Med Chem, 1980).

Type in all cases: ADME
Settings in all cases: microsomes

A short description of data set [1]: Selectivity ratio of Vmax and Km for microsomal oxidation. In short, it runs like this: (§1)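 V/K computed as Vmax/Km, an apparent first-order rate constant […], from Wilkinson-fitted kinetic constants of 10-min, 37 °C liver microsomal incubations with NADPH-generating system and paraoxon; metabolites quantified by TLC and dual-label (¹⁴C/³H) radiochemical assay.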

Data set [2] can be described thus: Compound was evaluated for the apparent kinetic constant (Km) for the microsomal oxidation (hydroxamic acid metabolite).
Data set [3] is described as follows: Compound was evaluated for the kinetic constant (Vmax) for the microsomal oxidation (hydroxamic acid metabolite); Values are pmol(1/mg of microsomal protein)min. Set-up: unit: pmol/min/mg protein.
The nature of data set [4]: Selectivity ratio of Vmax and Km for microsomal oxidation (hydroxamic acid metabolite). In short, it runs like this: as §1
A short description of data set [5]: Compound was evaluated for the kinetic constant (Vmax) for the microsomal oxidation (hydroxamic acid metabolite).
A short description of data set [6]: Compound was evaluated for the apparent kinetic constant (Km) for the microsomal oxidation (hydroxymethyl metabolite).
Data set [7] can be described thus: Compound was evaluated for the kinetic constant (Vmax) for the microsomal oxidation (hydroxymethyl metabolite); Values are pmol(1/mg of microsomal protein)min.
A short description of data set [8]: Compound was evaluated for the kinetic constant (Vmax) for the microsomal oxidation (glycolamide metabolite); Values are pmol(1/mg of microsomal protein)min.
Data set [9] in a line: Selectivity ratio of Vmax and Km for microsomal oxidation (glycolamide metabolite). In short, it runs like this:
as §1

The nature of data set [10]: Compound was evaluated for the apparent kinetic constant (Km) for the microsomal oxidation (glycolamide metabolite).
The nature of data set [11]: Compound was evaluated for the kinetic constant (Vmax) for the microsomal oxidation (omega-1 hydroxy metabolite); Values are pmol(1/mg of microsomal protein)min.
The nature of data set [12]: Selectivity ratio of Vmax and Km for microsomal oxidation (omega-1 hydroxy metabolite). Put shortly: as §1
Data set [13] is described as follows: Compound was evaluated for the apparent kinetic constant (Km) for the microsomal oxidation (omega-1 hydroxy metabolite).
The nature of data set [14]: Compound was evaluated for the apparent kinetic constant (Km) for the microsomal oxidation (4'-hydroxy metabolite).
Data set [15] in a line: Compound was evaluated for the kinetic constant (Vmax) for the microsomal oxidation (4'-hydroxy metabolite); Values are pmol(1/mg of microsomal protein)min.
Data set [16] in a line: Selectivity ratio of Vmax and Km for microsomal oxidation (4'-hydroxy metabolite). In short, it runs like this: as §1

`CC(=O)Nc1ccc(/C=C/c2ccc(Br)cc2)cc1`: the Ratio in data set [1] is given as 0.24. In addition, the Km (in general, the substrate concentration at which the rate is half of its maximum) in data set [2] was 1900 µM. The Vmax in data set [3] is reported as 457.
For the compound `CC(=O)Nc1ccc(/C=C/c2ccc(C)cc2)cc1`, in data set [4], the Ratio worked out at 4.05. For the same compound, the Km in [2] was 60 µM. Further, the Vmax in data set [5] was 243.
As for `CC(=O)Nc1ccc(/C=C/c2ccc(C(C)(C)C)cc2)cc1`, in data set [6], the Km stood at 90 µM. In data set [7], the Vmax was determined as 1129. Also, in data set [1], the Ratio was 12.54.
Turning to `CC(=O)Nc1ccc(/C=C/c2ccc(F)cc2)cc1`, the Ratio in data set [4] was determined as 0.03; in data set [9], 0.008. The Vmax in [8] turned out to be 27; in [3], 88. The results for the Km in data set [2] and in data set [10] were 2900 µM and 3300 µM, respectively.
As to `CC(=O)Nc1ccc(/C=C/c2ccc(Cl)cc2)cc1`, the Ratio in [4] amounted to 0.03; in data set [9] it was 0.005. In addition, the figures for the Vmax in [8] and in data set [3] were 17 and 98, respectively. Also, the Km in data set [2] is 3300 µM; in data set [10], 3500 µM.
In the case of `CC(=O)Nc1ccc(/C=C/c2ccc(C#N)cc2)cc1`, the Ratio in [1] was found to be 2.18. The Km in [2] turned out to be 310 µM. The Vmax in data set [3] was 677.
As to `CCCCOc1ccc(/C=C/c2ccc(NC(C)=O)cc2)cc1`, the Ratio in data set [4] is 0.28; in data set [12] it was 0.48. The results for the Vmax in [11] and in data set [3] were 530 and 330, respectively. In addition, the Km is 1200 µM in data set [2] and 1100 µM in data set [13].
As to `CC(=O)Nc1ccc(/C=C/c2ccccc2)cc1`, the results for the Ratio in data set [4] and in [16] were 0.99 and 0.93, respectively. For the same compound, the Km in data set [2] was 2800 µM; in data set [14], 500 µM. Moreover, the Vmax in data set [15] stood at 467; in data set [3] it was 2767.
